From ChEMBL document CHEMBL1151920, “Synthesis and biological evaluation of penem inhibitors of bacterial signal peptidase” (Bioorg Med Chem Lett, 2009) come the findings set out here.

In brackets after ≈: the same amount, converted by molar mass.

Assay [1] concerns Staphylococcus aureus. The assay can be described thus: Antibacterial activity against Staphylococcus aureus 8325 after 18 hrs by liquid dilution method. It is filed as functional. To be noted: Staphylococcus aureus, 8325, 18 h. The gist of the method: (§1)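 Broth microdilution MIC. Compounds 2-fold serially diluted in cation-adjusted Mueller–Hinton broth. Bacteria grown to 10^8 cfu/mL, then inoculated at a final 5 × 10^5 cells/mL. Incubated 37 °C, 18 h. MIC taken as the lowest concentration giving no visible growth. E. coli ATCC25922 was tested in the presence of polymyxin B as permeabilizing agent.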

The next assay concerns Escherichia coli. Put plainly: Antibacterial activity against permeabilizing agent polymyxin B-treated Escherichia coli ATCC 25922 after 18 hrs by liquid dilution method. It is filed as functional. Conditions: ATCC 25922, 18 h. Put shortly: as §1
In assay [2] the test system is Staphylococcus epidermidis. The assay can be described thus: Antibacterial activity against Staphylococcus epidermidis RP62A after 18 hrs by liquid dilution method. It is filed as functional. The gist of the method:
as §1

Assay [3] concerns Staphylococcus aureus. Put plainly: Antibacterial activity against methicillin-resistant Staphylococcus aureus USA300 after 18 hrs by liquid dilution method. It is filed as functional. To be noted: USA300, 18 h.
The next assay concerns the target Signal peptidase I (Escherichia coli K-12, UniProt P00803). The assay can be described thus: Inhibition of Escherichia coli signal peptidase.

Signal peptidase I, sequence (P00803 whole entry): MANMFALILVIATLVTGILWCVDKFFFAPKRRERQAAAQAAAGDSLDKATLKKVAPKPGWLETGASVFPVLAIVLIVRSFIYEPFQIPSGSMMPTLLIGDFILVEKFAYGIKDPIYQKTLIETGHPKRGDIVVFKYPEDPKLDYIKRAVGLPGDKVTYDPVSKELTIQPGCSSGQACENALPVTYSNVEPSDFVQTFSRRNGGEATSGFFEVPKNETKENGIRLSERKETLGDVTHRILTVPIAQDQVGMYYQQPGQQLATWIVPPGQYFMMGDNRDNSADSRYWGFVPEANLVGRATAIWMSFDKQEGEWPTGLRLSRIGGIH

As usually defined, the MIC is the lowest concentration found to suppress growth. Read a high MIC as a need for much substance. As for `CC(C)C(=O)O[C@H](C)[C@H]1C(=O)N2C(C(=O)OCc3ccc([N+](=O)[O-])cc3)=CS[C@@H]12`, the minimal inhibitory concentration (MIC) against Staphylococcus aureus [1] was more than 200 µg/mL; against Escherichia coli, more than 200 µg/mL; in assay [2], 50 µg/mL (≈ 119 µM); against Staphylococcus aureus [3] it was more than 200 µg/mL.
For the compound `CC(C)NC(=O)O[C@H](C)[C@H]1C(=O)N2C(C(=O)OCc3ccc([N+](=O)[O-])cc3)=CS[C@@H]12`, the MIC against Staphylococcus aureus [1] is more than 200 µg/mL; against Escherichia coli it was more than 200 µg/mL; in assay [2], 100 µg/mL (≈ 230 µM); against Staphylococcus aureus [3], 100 µg/mL (≈ 230 µM).
Turning to `CCC(=O)O[C@H](C)[C@H]1C(=O)N2C(C(=O)OCc3ccc([N+](=O)[O-])cc3)=CS[C@@H]12`, the MIC is more than 200 µg/mL in the assay on Staphylococcus aureus [1], more than 200 µg/mL with Escherichia coli, 100 µg/mL (≈ 246 µM) in assay [2] and more than 200 µg/mL against Staphylococcus aureus [3].
For `CC[C@H](C)[C@H](NC(C)=O)C(=O)O[C@H](C)[C@H]1C(=O)N2C(C(=O)OCc3ccc([N+](=O)[O-])cc3)=CS[C@@H]12`, the MIC (in the assay with Staphylococcus aureus [1]; against Escherichia coli; in assay [2]; in the assay on Staphylococcus aureus [3]) was more than 200 µg/mL throughout.
For `CC(=O)N[C@@H](C)C(=O)O[C@H](C)[C@H]1C(=O)N2C(C(=O)OCc3ccc([N+](=O)[O-])cc3)=CS[C@@H]12`, the MIC (in the assay with Staphylococcus aureus [1]; against Escherichia coli; in assay [2]; in the assay with Staphylococcus aureus [3]) was more than 200 µg/mL in each case.
As to `COCCOCO[C@H](C)[C@H]1C(=O)N2C(C(=O)OCc3ccc([N+](=O)[O-])cc3)=CS[C@@H]12`, the MIC against Staphylococcus aureus [1] was 200 µg/mL (≈ 456 µM); with Escherichia coli, more than 200 µg/mL; in assay [2], 100 µg/mL (≈ 228 µM); with Staphylococcus aureus [3], more than 200 µg/mL.
As to `CC(=O)O[C@H](C)[C@H]1C(=O)N2C(C(=O)OCc3ccc([N+](=O)[O-])cc3)=CS[C@@H]12`, the MIC with Staphylococcus aureus [1] was more than 200 µg/mL; with Escherichia coli, more than 200 µg/mL; in assay [2], 100 µg/mL (≈ 255 µM); against Staphylococcus aureus [3] it was more than 200 µg/mL.
As for `CCNC(=O)O[C@H](C)[C@H]1C(=O)N2C(C(=O)OCc3ccc([N+](=O)[O-])cc3)=CS[C@@H]12`, the MIC is more than 200 µg/mL in the assay with Staphylococcus aureus [1], more than 200 µg/mL in the assay on Escherichia coli, 100 µg/mL (≈ 237 µM) in assay [2] and 100 µg/mL (≈ 237 µM) against Staphylococcus aureus [3].
Take `C[C@@H](O)[C@H]1C(=O)N2C(C(=O)OCc3ccc([N+](=O)[O-])cc3)=CS[C@@H]12`: the MIC in the assay on Staphylococcus aureus [1] was 200 µg/mL (≈ 571 µM); with Escherichia coli it was more than 200 µg/mL; in assay [2], 50 µg/mL (≈ 143 µM); against Staphylococcus aureus [3] it was more than 200 µg/mL.
With `COCO[C@H](C)[C@H]1C(=O)N2C(C(=O)OCc3ccc([N+](=O)[O-])cc3)=CS[C@@H]12`, the MIC was more than 200 µg/mL against Staphylococcus aureus [1], more than 200 µg/mL against Escherichia coli, 50 µg/mL (≈ 127 µM) in assay [2] and more than 200 µg/mL in the assay with Staphylococcus aureus [3].
As for `CCOCO[C@H](C)[C@H]1C(=O)N2C(C(=O)OCc3ccc([N+](=O)[O-])cc3)=CS[C@@H]12`, the MIC with Staphylococcus aureus [1] is more than 200 µg/mL; in the assay on Escherichia coli, more than 200 µg/mL; in assay [2], 50 µg/mL (≈ 122 µM); against Staphylococcus aureus [3], more than 200 µg/mL.
The IC50 is the midpoint of a concentration-inhibition curve. Low values mean greater potency in that assay, high ones weaker potency in that assay. With `C[C@@H](O)[C@H]1C(=O)N2C(C(=O)O)=CS[C@@H]12`, 180 nM corresponded to half-maximal inhibition at Signal peptidase I (IC50).
With `CC(=O)NCC(=O)O[C@H](C)[C@H]1C(=O)N2C(C(=O)OCc3ccc([N+](=O)[O-])cc3)=CS[C@@H]12`, the MIC (in the assay on Staphylococcus aureus [1]; in the assay on Escherichia coli; in assay [2]; against Staphylococcus aureus [3]) was more than 200 µg/mL throughout.
In the case of `CCCC(=O)O[C@H](C)[C@H]1C(=O)N2C(C(=O)OCc3ccc([N+](=O)[O-])cc3)=CS[C@@H]12`, the MIC against Staphylococcus aureus [1] is more than 200 µg/mL; against Escherichia coli it was more than 200 µg/mL; in assay [2] it was 100 µg/mL (≈ 238 µM); against Staphylococcus aureus [3] it was more than 200 µg/mL.
In the case of `CC(=O)N[C@H](C(=O)O[C@H](C)[C@H]1C(=O)N2C(C(=O)OCc3ccc([N+](=O)[O-])cc3)=CS[C@@H]12)C(C)C`, the MIC (against Staphylococcus aureus [1]; against Escherichia coli; in assay [2]; against Staphylococcus aureus [3]) was more than 200 µg/mL in each case.
As for `CC(C)CC(=O)O[C@H](C)[C@H]1C(=O)N2C(C(=O)OCc3ccc([N+](=O)[O-])cc3)=CS[C@@H]12`, the MIC was more than 200 µg/mL with Staphylococcus aureus [1], more than 200 µg/mL against Escherichia coli, 100 µg/mL (≈ 230 µM) in assay [2] and more than 200 µg/mL in the assay on Staphylococcus aureus [3].
